In series [1] the test system is coagulase-negative Staphylococcus. Put plainly: Antibacterial activity against coagulase-negative Staphylococcus CNS 7368 after 24 to 96 hrs by well microplate assay.
Series [2] concerns Pseudomonas aeruginosa. Put plainly: Antibacterial activity against Pseudomonas aeruginosa AK1 after 24 to 96 hrs by well microplate assay. The class given is functional. The gist of the method:
(§1)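 Strains were kept at -70 °C, grown at 30 °C on sheep-blood Columbia agar, and suspended in saline to OD595 0.1, then diluted 10×. Inoculum was added at 2 µL per 100 µL Nutrient Broth with yeast extract (2 g/400 mL). Peptide stocks were 4 g/L in ethanol, diluted to 1000 mg/L in water, then twofold in broth (64–1 mg/L). Plates were held at 30 °C for 24–96 h. MIC was the lowest concentration inhibiting growth.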

Series [3] relates to Staphylococcus aureus. Put plainly: Antibacterial activity against Staphylococcus aureus 7388 after 24 to 96 hrs by well microplate assay. The series is classed as functional. A digest of the protocol: as §1
The nature of series [4]: Cytotoxicity against human erythrocytes assessed as hemolysis after 4 hrs by twofold dilution assay. The class given is cell-based. The note with it: Erythrocyte. A digest of the protocol:
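Heparinised blood was spun at 1000g and 10 °C, and erythrocytes were washed three times in 0.85% saline and diluted to 1/25 packed volume. Peptide stocks were 1.5 mM in 30% DMSO/0.5 mM saline, sonicated if suspended, and twofold serially diluted in saline in triplicate rows. 1% Triton-X served as the lysis reference. Cells were incubated at 37 °C for 4 h and centrifuged, and the supernatant was read at A405 for % hemolysis.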

Series [5] has as its system Streptococcus mitis. Put plainly: Antibacterial activity against Streptococcus mitis BMS after 24 to 96 hrs by well microplate assay. The series is classed as functional. The gist of the method: as §1
The subject of series [6] is Staphylococcus aureus. Put plainly: Antibacterial activity against Staphylococcus aureus 7323 after 24 to 96 hrs by well microplate assay. The class given is functional. The gist of the method: as §1
In a further series the test system is Escherichia coli. In words: Antibacterial activity against Escherichia coli ATCC 25922 after 24 to 96 hrs by well microplate assay. The class given is functional. The gist of the method: as §1
The next series has as its system Enterococcus faecalis. Put plainly: Antibacterial activity against Enterococcus faecalis 1131 after 24 to 96 hrs by well microplate assay. The series is classed as functional. The gist of the method:
as §1

Series [7] concerns Pseudomonas aeruginosa. In words: Antibacterial activity against Pseudomonas aeruginosa ATCC 19582 after 24 to 96 hrs by well microplate assay. The class given is functional. The gist of the method: as §1
In series [8] the test system is coagulase-negative Staphylococcus. Put plainly: Antibacterial activity against coagulase-negative Staphylococcus CNS 5115 after 24 to 96 hrs by well microplate assay.
Series [9] is described as follows: Cytotoxicity against human erythrocytes assessed as hemolysis at 12 uM after 4 hrs by twofold dilution assay. The series is classed as cell-based, Erythrocyte. The note with it: read-out: Activity. The gist of the method:
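Freshly drawn heparinised blood was spun at 1000g and 10 °C. The erythrocytes were washed three times in 0.85% saline and diluted to 1/25 packed cell volume. Peptide stock was 1.5 mM in 30% DMSO/saline, sonicated if needed, and serially twofold diluted in saline across 10 wells, with 1% Triton-X as reference. Plates were held at 37 °C for 4 h, then centrifuged, and hemolysis percentage was read from supernatant A405.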

The subject of series [10] is coagulase-negative Staphylococcus. In words: Antibacterial activity against coagulase-negative Staphylococcus CNS 5277 after 24 to 96 hrs by well microplate assay.
Series [11] deals with Streptococcus mitis. Put plainly: Antibacterial activity against Streptococcus mitis ATCC 33399 after 24 to 96 hrs by well microplate assay. The series is classed as functional. The gist of the method:
as §1

Series [12] in a line: Cytotoxicity against human erythrocytes assessed as hemolysis at 1.5 mM after 4 hrs by twofold dilution assay. The series is classed as cell-based. Particulars: erythrocyte, 1500 µM.
The nature of series [13]: Cytotoxicity against human erythrocytes assessed as hemolysis at 25 uM after 4 hrs by twofold dilution assay. The series is classed as cell-based, Erythrocyte. Particulars: read-out: Activity.

In brackets after ≈: the same amount, converted by molar mass. *1 amine or outer side, *2 acyl side, *3 side chain or, on linkers, in order; H or OH if unused. Where a SMILES comes first, the peptide text is derived from it. [ ]: non-standard residue; d: D form. The star is where a group is joined. X2 = C[N+](C)(C)c1ccc(C[C@H](N[*:1])C(=O)[*:2])cc1; Phe(4-NH2) = Nc1ccc(C[C@H](N)C(=O)O)cc1; Orn = NCCC[C@H](N)C(=O)O; PhAc = O=C(Cc1ccccc1)*; Piv = CC(C)(C)C(=O)*

With `CC(C)C[C@@H]1NC(=O)[C@H](CCCN)NC(=O)[C@H](C(C)C)NC(=O)[C@@H]2CCCN2C(=O)[C@@H](Cc2ccccc2)NC(=O)[C@H](CC(C)C)NC(=O)[C@H](CCCN)NC(=O)[C@H](C(C)C)NC(=O)[C@@H]2CCCN2C(=O)[C@@H](Cc2ccccc2)NC1=O` [GRAMICIDIN S] (cyclo(L[dF]PV[Orn]L[dF]PV[Orn])), the MIC came out at 8 µg/mL (≈ 7.01 µM) in series [1]; 64 µg/mL (≈ 56.1 µM) in the series on Pseudomonas aeruginosa [2]; 8 µg/mL (≈ 7.01 µM) with Staphylococcus aureus [3]; 8 µg/mL (≈ 7.01 µM) in the series on Streptococcus mitis [5]; 8 µg/mL (≈ 7.01 µM) with Staphylococcus aureus [6]; 32 µg/mL (≈ 28 µM) in the series with Escherichia coli. Besides, the minimum inhibitory concentration (MIC) was 16 µg/mL (≈ 14 µM) against Enterococcus faecalis; 8 µg/mL (≈ 7.01 µM) against Pseudomonas aeruginosa [7]; 16 µg/mL (≈ 14 µM) in [8]; 16 µg/mL (≈ 14 µM) in [10]; 4 µg/mL (≈ 3.5 µM) in the series with Streptococcus mitis [11]. The EC50 in [4] was 11.7 µM. The hemolysis at 4 h, 12 µM in [9] was found to be 50%.

Take `CC(C)C[C@@H]1NC(=O)[C@H](CCCN)NC(=O)[C@H](C(C)C)NC(=O)[C@@H]2CCCN2C(=O)[C@H](Cc2ccccc2)NC(=O)[C@H](CC(C)C)NC(=O)[C@H](CCCN)NC(=O)[C@H](C(C)C)NC(=O)[C@@H]2CCCN2C(=O)[C@H](Cc2ccc(NC(=O)Cc3ccccc3)cc2)NC1=O` (cyclo(FPV[Orn]L[Phe(4-NH2)](PhAc)PV[Orn]L)): the MIC in [1] is 8 µg/mL (≈ 6.28 µM); against Pseudomonas aeruginosa [2], over 64 µg/mL; against Staphylococcus aureus [3], 16 µg/mL (≈ 12.6 µM); with Streptococcus mitis [5], 8 µg/mL (≈ 6.28 µM); against Staphylococcus aureus [6], 8 µg/mL (≈ 6.28 µM); against Escherichia coli it was 32 µg/mL (≈ 25.1 µM). For the same compound, the MIC against Enterococcus faecalis was 32 µg/mL (≈ 25.1 µM); in the series with Pseudomonas aeruginosa [7], over 64 µg/mL; in [8], 8 µg/mL (≈ 6.28 µM); in series [10], 8 µg/mL (≈ 6.28 µM); against Streptococcus mitis [11], 16 µg/mL (≈ 12.6 µM). Besides, the EC50 in series [4] was 9.35 µM. The Activity result in series [12] is recorded as “Non-toxic”.

For `CC(C)C[C@@H]1NC(=O)[C@H](CCCN)NC(=O)[C@H](C(C)C)NC(=O)[C@@H]2CCCN2C(=O)[C@H](Cc2ccccc2)NC(=O)[C@H](CC(C)C)NC(=O)[C@H](CCCN)NC(=O)[C@H](C(C)C)NC(=O)[C@@H]2CCCN2C(=O)[C@H](Cc2ccc([N+](C)(C)C)cc2)NC1=O.[I-]` (cyclo(FPV[Orn]L[X2]PV[Orn]L)), the MIC was 32 µg/mL in series [1]; over 64 µg/mL with Pseudomonas aeruginosa [2]; 32 µg/mL against Staphylococcus aureus [3]; 8 µg/mL in the series with Streptococcus mitis [5]; 64 µg/mL against Staphylococcus aureus [6]; 64 µg/mL in the series with Escherichia coli. Also, the MIC with Enterococcus faecalis was over 64 µg/mL; in the series with Pseudomonas aeruginosa [7], over 64 µg/mL; in series [8] it was 16 µg/mL; in series [10] it was 16 µg/mL; with Streptococcus mitis [11] it was 8 µg/mL. In [4], the EC50 came out at 134 µM. Moreover, the Activity entry in series [12] is recorded as “Non-toxic”.

As to `CC(C)C[C@@H]1NC(=O)[C@H](CCCN)NC(=O)[C@H](C(C)C)NC(=O)[C@@H]2CCCN2C(=O)[C@H](Cc2ccccc2)NC(=O)[C@H](CC(C)C)NC(=O)[C@H](CCCN)NC(=O)[C@H](C(C)C)NC(=O)[C@@H]2CCCN2C(=O)[C@H](Cc2ccc(NC(=O)C(C)(C)C)cc2)NC1=O` (cyclo(FPV[Orn]L[Phe(4-NH2)](Piv)PV[Orn]L)), the MIC is 8 µg/mL (≈ 6.45 µM) in series [1]; 64 µg/mL (≈ 51.6 µM) in the series on Pseudomonas aeruginosa [2]; 8 µg/mL (≈ 6.45 µM) with Staphylococcus aureus [3]; 4 µg/mL (≈ 3.22 µM) with Streptococcus mitis [5]; 8 µg/mL (≈ 6.45 µM) against Staphylococcus aureus [6]; 32 µg/mL (≈ 25.8 µM) against Escherichia coli. In addition, the MIC in the series with Enterococcus faecalis is 16 µg/mL (≈ 12.9 µM); in the series on Pseudomonas aeruginosa [7], 64 µg/mL (≈ 51.6 µM); in series [8], 8 µg/mL (≈ 6.45 µM); in [10] it was 8 µg/mL (≈ 6.45 µM); against Streptococcus mitis [11] it was 4 µg/mL (≈ 3.22 µM). Further, in series [13], the hemolysis at 4 h, 25 µM was found to be 50%.

Broadly, the MIC is the lowest concentration that inhibits growth of the organism. As usually defined, the EC50 is the concentration giving half of the maximal effect.

Source of the values: ChEMBL document CHEMBL1152538, “Synthesis and biological evaluation of asymmetric gramicidin S analogues containing modified D-phenylalanine residues” (Bioorg Med Chem, 2009).
